Test results: ChEMBL document CHEMBL5653606 (J Pharmacol Exp Ther, 2011)
Active and inactive are the calls of the source.

Legend:
[1] = molecular target: T1, Fatty-acid amide hydrolase 1 (Homo sapiens, UniProt O00519); experiment: Inhibition of human FAAH assessed as kinact/Ki ratio incubated for 1 min in presence of glutamate dehydrogenase by 384-well format microplate reader assay
T1 sequence (O00519 whole entry): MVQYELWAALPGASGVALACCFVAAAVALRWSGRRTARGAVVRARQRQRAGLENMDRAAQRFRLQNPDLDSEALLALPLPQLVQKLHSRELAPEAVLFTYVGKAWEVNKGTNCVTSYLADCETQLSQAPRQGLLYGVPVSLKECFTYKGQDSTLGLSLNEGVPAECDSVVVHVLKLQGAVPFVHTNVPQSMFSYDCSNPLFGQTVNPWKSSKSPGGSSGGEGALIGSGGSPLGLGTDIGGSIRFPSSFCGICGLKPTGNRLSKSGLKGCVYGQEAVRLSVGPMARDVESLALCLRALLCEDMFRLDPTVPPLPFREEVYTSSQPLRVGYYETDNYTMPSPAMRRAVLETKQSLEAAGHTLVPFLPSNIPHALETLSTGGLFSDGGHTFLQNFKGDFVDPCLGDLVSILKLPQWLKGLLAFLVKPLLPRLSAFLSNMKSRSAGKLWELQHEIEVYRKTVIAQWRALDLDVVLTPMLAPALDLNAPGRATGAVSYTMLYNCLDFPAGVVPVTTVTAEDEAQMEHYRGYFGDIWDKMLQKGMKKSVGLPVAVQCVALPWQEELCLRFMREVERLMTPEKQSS

[2] = molecular target: T1, Fatty-acid amide hydrolase 1; experiment: Inhibition of human FAAH assessed as kinact/Ki ratio incubated for 30 min in presence of glutamate dehydrogenase by 384-well format microplate reader assay
[3] = molecular target: T2, Fatty-acid amide hydrolase 1 (Homo sapiens) (UniProt O00519); experiment: Inhibition of FAAH in human brain at 100 uM in presence of FP-rhodamine by competitive activity-based protein profiling method; assay type: tissue-based
T2 sequence (whole entry): T1 sequence (O00519 whole entry)
Outline: (§1)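 Competitive ABPP on human and mouse brain, liver and heart proteomes (membrane and soluble fractions), exposed to compound at 10 or 100 μM or to DMSO. Serine hydrolases were then labeled with FP-rhodamine. Gels were read by fluorescence scanning, and loss of band labeling (FAAH or other hydrolases by kDa) was judged.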

[4] = molecular target: T3, Fatty-acid amide hydrolase 1 (Mus musculus) (UniProt O08914); experiment: Inhibition of FAAH in mouse brain at 100 uM in presence of FP-rhodamine by competitive activity-based protein profiling method; assay type: tissue-based; outline: as §1
T3 sequence (whole entry): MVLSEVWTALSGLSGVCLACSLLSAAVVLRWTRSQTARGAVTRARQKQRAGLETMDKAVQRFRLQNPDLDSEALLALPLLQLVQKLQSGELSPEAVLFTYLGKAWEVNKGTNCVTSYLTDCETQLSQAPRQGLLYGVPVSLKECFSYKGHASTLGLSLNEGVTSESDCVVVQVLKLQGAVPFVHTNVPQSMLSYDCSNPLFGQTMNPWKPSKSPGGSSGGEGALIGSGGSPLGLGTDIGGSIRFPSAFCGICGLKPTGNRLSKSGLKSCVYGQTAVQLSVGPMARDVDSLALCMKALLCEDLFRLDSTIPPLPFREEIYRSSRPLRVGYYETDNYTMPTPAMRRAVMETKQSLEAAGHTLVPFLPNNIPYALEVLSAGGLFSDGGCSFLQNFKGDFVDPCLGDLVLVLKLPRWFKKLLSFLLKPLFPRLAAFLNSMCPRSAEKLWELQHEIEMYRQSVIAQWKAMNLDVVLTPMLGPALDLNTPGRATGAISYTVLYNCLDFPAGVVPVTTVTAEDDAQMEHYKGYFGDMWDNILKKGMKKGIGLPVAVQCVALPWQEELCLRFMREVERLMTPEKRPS

Rattus norvegicus [5] = experiment: Antihyperalgesic activity in CFA induced Sprague-Dawley rat assessed as inhibition of mechanical allodynia at 0.1 mg/kg, po measured for 4 hrs by von frey test; assay type: functional, organism-based
Outline: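 Male Sprague-Dawley rats (200–250 g) given 150 μl CFA (1 mg/ml in mineral oil) intraplantar in the hind paw. Mechanical paw withdrawal thresholds read with Von Frey hairs on day 5 postinjection. Dosed orally as nanocrystalline suspension in 2% polyvinylpyrrolidone/0.15% SDS in water, 10 ml/kg. PWTs taken 4 h postdose for dose-response, or at 1, 2, 4, 8, 24 h for time course.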

[6] = molecular target: T4, Fatty-acid amide hydrolase 1 (Rattus norvegicus) (UniProt P97612); experiment: In vivo inhibition of FAAH in CFA induced Sprague-Dawley rat brain at 0.1 to 10 mg/kg, po relative to control; assay type: functional, organism-based; conditions: dose 0.1-10 mg/kg
T4 sequence (whole entry): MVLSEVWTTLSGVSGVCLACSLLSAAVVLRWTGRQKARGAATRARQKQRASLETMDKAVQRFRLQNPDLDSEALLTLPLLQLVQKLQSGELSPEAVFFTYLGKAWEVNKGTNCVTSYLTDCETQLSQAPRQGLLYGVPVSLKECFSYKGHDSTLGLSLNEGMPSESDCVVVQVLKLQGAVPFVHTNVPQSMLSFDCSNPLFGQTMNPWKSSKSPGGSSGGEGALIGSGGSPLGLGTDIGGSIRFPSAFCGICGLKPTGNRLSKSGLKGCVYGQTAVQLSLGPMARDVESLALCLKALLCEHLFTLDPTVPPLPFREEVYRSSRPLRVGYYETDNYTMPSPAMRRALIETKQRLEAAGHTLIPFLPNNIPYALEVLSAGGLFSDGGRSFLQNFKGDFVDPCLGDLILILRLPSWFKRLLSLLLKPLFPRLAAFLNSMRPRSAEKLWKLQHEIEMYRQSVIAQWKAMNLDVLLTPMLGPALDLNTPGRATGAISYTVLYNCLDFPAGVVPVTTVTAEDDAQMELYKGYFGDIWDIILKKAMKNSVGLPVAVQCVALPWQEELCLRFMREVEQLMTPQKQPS
Outline: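 Brain and blood leukocyte membrane fractions from CFA rats after oral dosing. FAAH activity measured with 3H-labeled AEA substrate, quantifying released 3H-ethanolamine; n = 3 rats/group. Time course sampled at 1, 2, 4, 8, 24 h after 1 mg/kg.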

[7] = molecular target: T4, Fatty-acid amide hydrolase 1 (Rattus norvegicus); experiment: In vivo inhibition of FAAH in CFA induced Sprague-Dawley rat plasma assessed as elevation of PEA level at 1 mg/kg, po measured for 1 to 24 hrs; assay type: functional, organism-based; conditions: time 1-24 hrs
Rattus norvegicus [8] = experiment: Antihyperalgesic activity in MIA induced Sprague-Dawley rat assessed as increased joint compression thresholds at 3 mg/kg, po administered once daily for 3 consecutive days and measured after 2 to 4 hrs; assay type: functional, organism-based; conditions: time 3.0 day
Outline: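 Male Sprague-Dawley rats (220–270 g), isoflurane-anesthetized, given 2 mg MIA in 0.9% saline (50 μl) intra-articular into the knee. From day 14, oral dosing at 10 ml/kg once daily for 3 days in 4% 2-hydroxypropyl-β-cyclodextrin/1% ethanol in 0.01 M HCl. Celecoxib 30 mg/kg in 0.5% methylcellulose twice daily. Joint compression threshold by digital Randall-Selitto at 2 and 4 h postdose on days 1 and 3; n = 10/group.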

Mus musculus = experiment: In vivo inhibition of rhodamine-azide tagged FAAH expressed in mouse brain at 10 mg/kg, po by CC-ABPP method based in-gel fluorescence scanning analysis; assay type: functional, organism-based

O=C(Nc1cccnn1)N1CCC(=Cc2cccc(Oc3ccc(C(F)(F)F)cn3)c2)CC1 was tested, and the IC50 [1] was 0.0504 µM, the IC50 [2] was 0.0107 µM and the inhibition [3] was “Active”. The inhibition [4] was “Active”, the Activity (Rattus norvegicus [5]) was “Active” and the inhibition [6] was 98%. The inhibition [7] was “Active”, the Activity (Rattus norvegicus [8]) was “Active” and the inhibition (Mus musculus) was “Active”.
